Measurements published in ChEMBL document CHEMBL1159317, “Flavonoids from Ulex airensis and Ulex europaeus ssp. europaeus” (J Nat Prod, 2002).
The source made the active and inactive calls. The calls are words filed in the database; no cut-off is given here.

Columns and labels:
Cladosporium cucumerinum [1] = assay: Antifungal activity against Cladosporium cucumerinum CCMI 206 at 100 ug by bioautographic TLC bioassay; type: functional, organism-based
How it was run: (§1)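 Bioautography on developed TLC plates against the fungus C. cucumerinum strain CCMI 206, obtained from the CCMI culture collection. Procedure followed Homans and Fuchs.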

Cladosporium cucumerinum [2] = assay: Induction of growth of Cladosporium cucumerinum CCMI 206 at 100 ug by bioautographic TLC bioassay; type: functional, organism-based; how it was run: as §1

## CC1(C)C=Cc2c(cc(O)c3c(=O)cc(-c4ccc(O)cc4)oc23)O1
Cladosporium cucumerinum [1]
  Activity: inactive

## COc1cc2c(cc1O)[C@@H]1Oc3cc4c(cc3[C@@H]1CO2)OCO4
Cladosporium cucumerinum [2]
  Activity: Active

## CC1(C)C=Cc2cc(-c3coc4cc5oc(C(C)(C)O)cc5c(O)c4c3=O)ccc2O1
Cladosporium cucumerinum [1]
  Activity: inactive

## CC1(C)C=Cc2cc(-c3coc4cc5c(c(O)c4c3=O)CC(C(C)(C)O)O5)ccc2O1 (configuration not stated)
Cladosporium cucumerinum [1]
  Activity: inactive

## COc1c(O)cc2c(c1OC)OC[C@H]1c3cc4c(cc3O[C@@H]21)OCO4
Cladosporium cucumerinum [2]
  Activity: Active

## CC(C)=CCc1c(O)cc2occ(-c3ccc4c(c3)C=CC(C)(C)O4)c(=O)c2c1O
Cladosporium cucumerinum [1]
  Activity: inactive

## COc1cc2c(cc1C1COc3cc(O)ccc3C1=O)OCO2 (configuration not stated)
Cladosporium cucumerinum [1]
  Activity: Active

## COc1cc2c(cc1OC)[C@@H]1Oc3cc4c(cc3[C@@H]1CO2)OCO4
Cladosporium cucumerinum [1]
  Activity: Active

## CC1(C)C=Cc2c(ccc(-c3coc4cc(O)cc(O)c4c3=O)c2O)O1
Cladosporium cucumerinum [1]
  Activity: Active

## CC1(C)C=Cc2c(cc3occ(-c4ccc(O)cc4)c(=O)c3c2O)O1
Cladosporium cucumerinum [1]
  Activity: inactive

## COc1cc(O)c2c(=O)c(-c3ccc(O)c(CC=C(C)C)c3)coc2c1CC=C(C)C
Cladosporium cucumerinum [1]
  Activity: Active

## CC(C)=CCc1cc(-c2coc3cc(O)c(CC=C(C)C)c(O)c3c2=O)ccc1O
Cladosporium cucumerinum [1]
  Activity: inactive
